Measured values taken from ChEMBL document CHEMBL4270612, “Discovery of dual GyrB/ParE inhibitors active against Gram-negative bacteria” (Eur J Med Chem, 2018).
Values after ≈ are worked out from the molar mass of the structure shown.

Tests used:
Pseudomonas aeruginosa [1] = experiment: Antibacterial activity against Pseudomonas aeruginosa ARC3509 after 24 hrs by broth microdilution method; type: functional; conditions: ARC3509, 24 h
Procedure, shortened: (§1)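 Broth microdilution per CLSI. Bacterial suspension adjusted to 1×10^6 CFU/mL in cation-adjusted Mueller–Hinton broth and mixed 1:1 with 2-fold serial compound dilutions. Final DMSO 2.5% v/v. Plates incubated at 35 °C with shaking at 140 rpm for 24 h.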

[2] = Dissociation constant, acidic pKa of compound by pH metric method; type: physicochemical
Procedure, shortened: (§2)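 Potentiometric (pH-metric) titration on an automated titrator, Gold Standard pH metric assay, run in triplicate.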

Pseudomonas aeruginosa [3] = experiment: Antibacterial activity against Pseudomonas aeruginosa ARC4060 after 24 hrs by broth microdilution method; type: functional; conditions: ARC4060, 24 h; procedure, shortened: as §1
Staphylococcus aureus = experiment: Antibacterial activity against Staphylococcus aureus ATCC 29213 after 24 hrs by broth microdilution method; type: functional; conditions: ATCC 29213, 24 h; procedure, shortened: as §1
Pseudomonas aeruginosa [4] = experiment: Antibacterial activity against Pseudomonas aeruginosa ARC3612 after 24 hrs by broth microdilution method; type: functional; conditions: ARC3612, 24 h; procedure, shortened: as §1
Pseudomonas aeruginosa [5] = experiment: Antibacterial activity against Pseudomonas aeruginosa ARC3727 after 24 hrs by broth microdilution method; type: functional; conditions: ARC3727, 24 h
Procedure, shortened: (§3)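 Broth microdilution per CLSI. Bacterial suspension adjusted to 1×10^6 CFU/mL in cation-adjusted Mueller–Hinton broth and mixed 1:1 with 2-fold serial compound dilutions. Plates incubated at 35 °C with shaking at 140 rpm for 24 h.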

Enterococcus faecalis = experiment: Antibacterial activity against Enterococcus faecalis ATCC 29212 after 24 hrs by broth microdilution method; type: functional; conditions: ATCC 29212, 24 h; procedure, shortened: as §1
Escherichia coli = experiment: Antibacterial activity against Escherichia coli after 24 hrs by broth microdilution method; type: functional; procedure, shortened: as §1
Pseudomonas aeruginosa [6] = experiment: Antibacterial activity against Pseudomonas aeruginosa ARC3607 after 24 hrs by broth microdilution method; type: functional; conditions: ARC3607, 24 h; procedure, shortened: as §1
Streptococcus pneumoniae = experiment: Antibacterial activity against Streptococcus pneumoniae ATCC 49619 after 24 hrs by broth microdilution method; type: functional; conditions: ATCC 49619, 24 h; procedure, shortened: as §1
DNA gyrase subunit B = DNA gyrase subunit B (Escherichia coli, UniProt P0AES6); experiment: Inhibition of Escherichia coli GyrB (1 to 220 residues) expressed in Escherichia coli BL21(DE3)
Acinetobacter baumannii [7] = experiment: Antibacterial activity against Acinetobacter baumannii ARC3493 after 24 hrs by broth microdilution method; type: functional; conditions: ARC3493, 24 h; procedure, shortened: as §1
Acinetobacter baumannii [8] = experiment: Antibacterial activity against Acinetobacter baumannii ARC2728 after 24 hrs by broth microdilution method; type: functional; conditions: ARC2728, 24 h; procedure, shortened: as §1
[9] = Dissociation constant, basic pKa of compound by pH metric method; type: physicochemical; procedure, shortened: as §2
Acinetobacter baumannii [10] = experiment: Antibacterial activity against Acinetobacter baumannii ARC2675 after 24 hrs by broth microdilution method; type: functional; conditions: ARC2675, 24 h; procedure, shortened: as §3
Acinetobacter baumannii [11] = experiment: Antibacterial activity against Acinetobacter baumannii ARC3658 after 24 hrs by broth microdilution method; type: functional; conditions: ARC3658, 24 h; procedure, shortened: as §1
Acinetobacter baumannii [12] = experiment: Antibacterial activity against Acinetobacter baumannii ARC2780 after 24 hrs by broth microdilution method; type: functional; conditions: ARC2780, 24 h; procedure, shortened: as §3
Acinetobacter baumannii [13] = experiment: Antibacterial activity against Acinetobacter baumannii ARC3485 after 24 hrs by broth microdilution method; type: functional; conditions: ARC3485, 24 h; procedure, shortened: as §1
Pseudomonas aeruginosa [14] = experiment: Antibacterial activity against Pseudomonas aeruginosa ARC4068 after 24 hrs by broth microdilution method; type: functional; conditions: ARC4068, 24 h; procedure, shortened: as §3
[15] = Dissociation constant, pKa of compound by pH metric method; type: physicochemical; procedure, shortened: as §2

SMILES: CCNC(=O)Nc1cc(-c2nc(C(F)(F)F)cs2)c(-c2cc(-c3n[nH]c(=O)o3)cnc2N2C3CCC2CN(C)C3)cn1
- MIC (Pseudomonas aeruginosa [1]): 8 µg/mL (≈ 13.3 µM)
- pKa [2]: 6.7
- MIC (Pseudomonas aeruginosa [3]): 8 µg/mL (≈ 13.3 µM)
- MIC (Staphylococcus aureus): < 0.06 µg/mL
- MIC (Pseudomonas aeruginosa [4]): 8 µg/mL (≈ 13.3 µM)
- MIC (Pseudomonas aeruginosa [5]): 4 µg/mL (≈ 6.65 µM)
- MIC (Enterococcus faecalis): < 0.06 µg/mL
- MIC (Escherichia coli): 1.2 µg/mL (≈ 1.99 µM)
- MIC (Pseudomonas aeruginosa [6]): 16 µg/mL (≈ 26.6 µM)
- MIC (Streptococcus pneumoniae): < 0.06 µg/mL
- IC50 (DNA gyrase subunit B): 6 nM
- MIC (Acinetobacter baumannii [7]): 1 µg/mL (≈ 1.66 µM)
- MIC (Acinetobacter baumannii [8]): 1 µg/mL (≈ 1.66 µM)
- pKa [9]: 7.8
- MIC (Acinetobacter baumannii [10]): 4 µg/mL (≈ 6.65 µM)
- MIC (Acinetobacter baumannii [11]): 1 µg/mL (≈ 1.66 µM)
- MIC (Acinetobacter baumannii [12]): 0.5 µg/mL (≈ 0.831 µM)
- MIC (Acinetobacter baumannii [13]): 2 µg/mL (≈ 3.32 µM)
- MIC (Pseudomonas aeruginosa [14]): 8 µg/mL (≈ 13.3 µM)

SMILES: CCNC(=O)Nc1cc(-c2nc(C(F)(F)F)cs2)c(-c2cc3ncccc3nc2N2C3CCC2CN(C)C3)cn1
- MIC (Pseudomonas aeruginosa [1]): 16 µg/mL (≈ 28.1 µM)
- MIC (Pseudomonas aeruginosa [3]): 16 µg/mL (≈ 28.1 µM)
- MIC (Staphylococcus aureus): < 0.06 µg/mL
- pKa [15]: 7.8
- MIC (Pseudomonas aeruginosa [4]): 32 µg/mL (≈ 56.3 µM)
- MIC (Pseudomonas aeruginosa [5]): 32 µg/mL (≈ 56.3 µM)
- MIC (Enterococcus faecalis): < 0.06 µg/mL
- MIC (Escherichia coli): 2.27 µg/mL (≈ 3.99 µM)
- MIC (Pseudomonas aeruginosa [6]): 64 µg/mL (≈ 113 µM)
- MIC (Streptococcus pneumoniae): < 0.06 µg/mL
- IC50 (DNA gyrase subunit B): 7 nM
- MIC (Acinetobacter baumannii [7]): 2 µg/mL (≈ 3.52 µM)
- MIC (Acinetobacter baumannii [8]): 1 µg/mL (≈ 1.76 µM)
- MIC (Acinetobacter baumannii [10]): 4 µg/mL (≈ 7.03 µM)
- MIC (Acinetobacter baumannii [11]): 2 µg/mL (≈ 3.52 µM)
- MIC (Acinetobacter baumannii [12]): 0.5 µg/mL (≈ 0.879 µM)
- MIC (Acinetobacter baumannii [13]): 2 µg/mL (≈ 3.52 µM)
- MIC (Pseudomonas aeruginosa [14]): 16 µg/mL (≈ 28.1 µM)

SMILES: CCNC(=O)Nc1cc(-c2nc(C3CC3)cs2)c(-c2cc(-c3n[nH]c(=O)o3)cnc2N2C3CCC2CN(C)C3)cn1
- MIC (Pseudomonas aeruginosa [1]): 4 µg/mL (≈ 6.97 µM)
- pKa [2]: 6.7
- MIC (Pseudomonas aeruginosa [3]): 4 µg/mL (≈ 6.97 µM)
- MIC (Staphylococcus aureus): < 0.06 µg/mL
- MIC (Pseudomonas aeruginosa [4]): 4 µg/mL (≈ 6.97 µM)
- MIC (Pseudomonas aeruginosa [5]): 4 µg/mL (≈ 6.97 µM)
- MIC (Enterococcus faecalis): < 0.06 µg/mL
- MIC (Escherichia coli): 0.57 µg/mL (≈ 0.994 µM)
- MIC (Pseudomonas aeruginosa [6]): 4 µg/mL (≈ 6.97 µM)
- MIC (Streptococcus pneumoniae): < 0.06 µg/mL
- IC50 (DNA gyrase subunit B): 2 nM
- MIC (Acinetobacter baumannii [7]): 1 µg/mL (≈ 1.74 µM)
- MIC (Acinetobacter baumannii [8]): 1 µg/mL (≈ 1.74 µM)
- pKa [9]: 7.9
- MIC (Acinetobacter baumannii [10]): 2 µg/mL (≈ 3.49 µM)
- MIC (Acinetobacter baumannii [11]): 1 µg/mL (≈ 1.74 µM)
- MIC (Acinetobacter baumannii [12]): 0.5 µg/mL (≈ 0.872 µM)
- MIC (Acinetobacter baumannii [13]): 2 µg/mL (≈ 3.49 µM)
- MIC (Pseudomonas aeruginosa [14]): 4 µg/mL (≈ 6.97 µM)
